Experimental data: PubChem BioAssay AID588837 (Broad Institute, 2011)
The source made the active and inactive calls. The rule behind the calls is not given here.

target: Scavenger receptor class B member 1 (Mus musculus) (UniProt Q61009); assay: [3H]CE-HDL uptake via mutant mSR-BI – C384S mutant cells, scintillation, powder samples, mechanism study for SR-BI HDL uptake inhibitor project, late-stage follow-up (AID 588837); conditions: CHO ldlA C384S mSR-BI, 2 h, at 1 µM, hits give low values
Outline: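 Test system: CHO cells lacking LDL receptor, overexpressing C384S mutant SR-BI; Buffer or medium: Ham's F12K medium with 0.5% fatty acid-free BSA; Compound: 0.5% DMSO with compound; Timing: 1 h pretreatment plus 2 h uptake at 37 °C; Signal: scintillation counting of cell-associated tritium label; Controls: 40-fold excess unlabeled HDL defining nonspecific background uptake.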

Sequence of Scavenger receptor class B member 1 (Mus musculus) (Q61009 whole entry C384S): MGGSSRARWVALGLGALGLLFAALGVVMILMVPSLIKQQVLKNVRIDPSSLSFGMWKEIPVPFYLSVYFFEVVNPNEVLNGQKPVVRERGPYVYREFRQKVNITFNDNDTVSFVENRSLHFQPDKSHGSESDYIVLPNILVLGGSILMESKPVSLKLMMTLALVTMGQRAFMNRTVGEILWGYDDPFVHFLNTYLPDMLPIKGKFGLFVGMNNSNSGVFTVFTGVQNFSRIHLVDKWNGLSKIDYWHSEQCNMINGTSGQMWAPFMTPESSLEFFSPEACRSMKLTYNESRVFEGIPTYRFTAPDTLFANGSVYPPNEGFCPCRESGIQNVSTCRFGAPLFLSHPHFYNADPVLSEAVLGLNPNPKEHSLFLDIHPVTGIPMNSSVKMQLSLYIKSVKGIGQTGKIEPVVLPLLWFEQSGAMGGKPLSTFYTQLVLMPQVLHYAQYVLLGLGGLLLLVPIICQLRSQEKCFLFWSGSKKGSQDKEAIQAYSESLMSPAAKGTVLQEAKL

| cholesterol uptake | SMILES |
| --- | --- |
| 89.4% | COc1ccc(-c2nnn(CC(=O)N(C3CCCCC3)C(C)C(=O)NC3CCCC3)n2)cc1OC (stereo not given) |
| 78.2% | CCOC(=O)N1CCC(NC(=O)c2ccc3c(c2)N(Cc2ccc(F)cc2)CCS3)CC1 |
| 88.3% | CCC(=O)N1CCc2cc(-c3csc(NC(=O)c4ccco4)n3)ccc21 |

The next lines start with the compound.

| SMILES | cholesterol uptake |
| --- | --- |
| Cc1ccc2oc(-c3cccc(NC(=O)c4cc(-n5cnnc5)ccc4Cl)c3)nc2c1 | 84.4% |
| O=C(Nc1ccc(Cl)cc1C(=O)c1ccc(Cl)cc1)c1cc(Br)ccc1NS(=O)(=O)c1ccc(Cl)cc1 | 121% (inactive) |
